Bioassay records deposited in PubChem by several laboratories.
Rows were chosen to be rich in hits. Some 29% of all compounds tested hit in one or more screens of this group.
Ecoli tolC – E. coli tolC mutant growth inhibition; E. coli BW25113 tolC mutant growth, OD615; growth inhibition, % at 10 µM (by protocol); 65,000 compounds, 2.2% hits;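 active = growth inhibition at or above a cutoff equal to the mean over every tested compound plus 3 SD, cut at about 60% in these data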;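 note: growth measured after 20 h incubation at 37 °C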
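Test system: tolC-deleted E. coli BW25113 | Medium: LB with kanamycin 50 µg/mL | Compound dosing: Single concentration, 10 µM final per compound | Schedule: 37 °C, 20 h exposure | Measured by: OD at 615 nm | Evaluation: Percent growth inhibition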
E coli WT exp – blocks growth of wild type E. coli BW25113; OD600 absorbance; growth inhibition, % at 100 µM; 98,000 compounds, 0.15% hits; AID 710;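 active = growth inhibition above about 50% at one test dose, limit read from the data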;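 note: growth measured after 20 h incubation at 37 °C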
CYP2C19 inhib – blocks human cytochrome P450 2C19; inhibition, % at 5 µM; CYP2C19 Supersomes, luciferin-H EGE luminescence, 30 min; 96,000 compounds, 21% hits; P33261; AID 778;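 active = CYP2C19 inhibition above a set limit at 5 µM in the primary screen, cut at about 50% in these data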;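 note: plate controls were negative control wells for no effect and 2.5 mM tranylcypromine positive control for full effect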
CYP2C19 act – activators of human cytochrome P450 2C19. recombinant CYP2C19, luciferin-H EGE luminescence; active compounds read high; 0 = fully inhibited enzyme, 1 = untreated enzyme. 96,000 tested, under 10 active. activation factor at 5 µM. P33261;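 active = activation factor of at least 2 at 5 µM in the primary screen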;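 note: 0 = wells with 2.5 mM tranylcypromine and 1 = vehicle-only wells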
CYP2C9 act – CYP2C9 (human) activation | activation factor at 5 µM | 96,000 compounds, 1.4% hits | AID 1024 | recombinant CYP2C9, luciferin-H conversion, luminescence; active compounds read high; factor 1 = untreated enzyme, 0 = blocked | P11712;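 active = activation factor of 2 or more for CYP2C9 at a 5 µM dose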;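 note: 0 = sulfaphenazole-blocked wells and 1 = vehicle-only wells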
Target sequence (P11712 whole entry, looked up): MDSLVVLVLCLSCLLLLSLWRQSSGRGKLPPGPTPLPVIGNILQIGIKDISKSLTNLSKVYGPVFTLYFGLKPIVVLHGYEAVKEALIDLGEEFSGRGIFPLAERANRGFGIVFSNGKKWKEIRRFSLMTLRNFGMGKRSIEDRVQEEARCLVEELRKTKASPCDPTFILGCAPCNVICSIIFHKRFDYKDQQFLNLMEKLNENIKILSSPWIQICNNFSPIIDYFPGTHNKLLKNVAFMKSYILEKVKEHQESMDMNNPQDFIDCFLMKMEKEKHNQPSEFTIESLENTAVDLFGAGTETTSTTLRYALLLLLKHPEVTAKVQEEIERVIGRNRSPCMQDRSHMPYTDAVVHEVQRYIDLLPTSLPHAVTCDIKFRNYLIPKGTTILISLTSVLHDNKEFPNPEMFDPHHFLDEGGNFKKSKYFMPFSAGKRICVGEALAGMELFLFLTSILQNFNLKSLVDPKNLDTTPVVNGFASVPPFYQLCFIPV
CYP2C9 inhib – human CYP2C9 inhibition; CYP2C9 Supersomes, luciferin-H conversion, luminescence; 96,000 compounds, 20% hits; inhibition, % at 5 µM;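 active = blocking of liver enzyme CYP2C9 beyond about 50% at 5 µM, limit read from the data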
An asterisk follows results filed as active; nt = no result given.

SMILES | Ecoli tolC | E coli WT exp | CYP2C19 inhib | CYP2C19 act | CYP2C9 act | CYP2C9 inhib
CCOC(=O)CSc1nc2ccccc2c(=O)n1NC(=O)c1ccccc1 | 12.9 | 9.0 | 2.5 | 1 | 0.3 | 67.0*
O=C(NC1CCS(=O)(=O)C1)c1cnccn1 (stereo not given) | -19.4 | -6.0 | 4.9 | 1 | 1 | -2.5
CCOc1ccc(NC(=O)C23CC4CC(C2)CC(c2ccccc2)(C4)C3)cc1 | nt | -20.0 | 37.8 | 0.6 | 0.8 | 23.4
CCOC(=O)C(=O)/C(=C\N(C)C)c1onc(-c2c(F)cccc2Cl)c1C(=O)OC | nt | 3.0 | 48.3 | 0.5 | 0.4 | 57.8*
COc1cc(-c2c(C#N)c(N)nc3c2CCCC3)cc(OC)c1OC | 11.0 | 1.0 | nt | nt | nt | nt
CCc1ccccc1NC(=O)CN1CCC(NC(=O)COC)CC1 | -18.5 | 2.0 | 7.8 | 0.9 | 0.9 | 13.6
CN(C)c1ccc(C2C=C(c3ccc(Cl)cc3OC(F)F)Nc3ncnn32)cc1 (stereo not given) | 96.4* | -10.0 | 98.8* | 0 | 0.1 | 93.5*
Cc1ccc(Cn2nnc3c(=O)[nH]c(C4CCN(S(=O)(=O)c5ccc(F)cc5)CC4)nc32)cc1 | 18.8 | -7.0 | nt | nt | nt | nt
N#Cc1nc(COc2cccc(Cl)c2)oc1N1CCCC1 | 32.1 | -3.0 | 98.3* | 0 | 0.8 | 18.5
Cc1nc2ccccn2c1/C(O)=C1\C(=O)C(=O)N(CCCN(C)C)C1c1ccc(Cl)cc1 (stereo not given) | -11.5 | nt | nt | nt | nt | nt
Cc1ccc2nc(C)cc(Nc3ccc4c(c3)OCCO4)c2c1 | nt | 13.0 | 20.4 | 0.8 | 0.3 | 68.1*
N#C/C(=C\c1ccc(-c2ccccc2)o1)C(=O)Nn1cnnc1 | nt | -1.0 | 92.0* | 0.1 | 0 | 98.8*
Cc1ccc(NC2=NCC(=O)N2Cc2ccc3c(c2)OCO3)c(C)c1 | 18.0 | 5.0 | 96.4* | 0 | 0.2 | 79.1*
COc1ccc(Cc2nnc(SCC(=O)c3ccccc3)o2)cc1 | 1.3 | -6.0 | 77.4* | 0.2 | 0.2 | 78.6*
CCc1ccccc1N(C)C(=O)CCc1nc(-c2ccc(C)cc2)no1 | 100.0* | -14.0 | 45.6 | 0.5 | 0.4 | 62.8*
CCCCOc1ccc(C2C(=O)N(C3CCCCC3)CC(=O)N2CC2CCCO2)cc1 (stereo not given) | nt | 3.0 | 19.9 | 0.8 | 0.7 | 28.4
COc1ccc(-c2noc(CCC(=O)NCc3cccnc3)n2)cc1OC | -12.4 | -5.0 | 18.9 | 0.8 | 0.5 | 53.6*
COc1ccc(C(=O)CSc2cc(C)nc3nc(C)nn23)cc1OC | -2.1 | -3.0 | -2.3 | 1 | 1 | 1.5
O=C(CSC1=NCCS1)N1CCc2ccccc21 | -7.5 | -1.0 | 48.7 | 0.5 | 0.4 | 63.0*
CC1=C(C(=O)OCC2CCCO2)C(c2ccncc2)C2=C(CC(C)(C)CC2=O)N1 (stereo not given) | -14.2 | 0.0 | 57.4* | 0.4 | 0.8 | 22.4
O=C(CSCc1ccc(Cl)cc1)N/N=C/c1ccccc1 | nt | 6.0 | 86.0* | 0.1 | 0.4 | 59.6*
CC(C)(Oc1ccc(Cl)cc1)C(=O)NCCCn1ccnc1 | -6.0 | 1.0 | 100.1* | 0 | 0.1 | 87.0*
CCn1c(SCC(=O)N2CCCc3ccccc32)nnc1-c1ccco1 | 1.8 | -2.0 | 71.1* | 0.3 | 1.1 | -7.3
COc1ccc(-n2nc(N)c3c(=O)oc(N(C)C)nc32)cc1 | nt | 4.0 | 40.5 | 0.6 | 0.8 | 21.1
O=C(C1CCN(S(=O)(=O)c2cccc3cccnc23)CC1)N1CCN(c2ccc(Cl)cc2)CC1 | 27.1 | -13.0 | 85.2* | 0.1 | 2.3* | -132.5
SMILES | Ecoli tolC | E coli WT exp | CYP2C19 inhib | CYP2C19 act | CYP2C9 act | CYP2C9 inhib
CCOc1ccc(NC(=O)CN2C(=O)C3CCCN3C2=O)cc1 (stereo not given) | -4.7 | -4.0 | -9.4 | 1.1 | 1 | 2.0
Cc1ccccc1S(=O)(=O)Cc1ccc(C(=O)NCCN2CCN(Cc3ccccc3)CC2)o1 | -13.3 | -2.0 | 12.2 | 0.9 | 0.5 | 49.6
COc1ccc(N2C(=O)CSC23C(=O)N2c4c(cccc43)C(C)=CC2(C)C)cc1 (stereo not given) | nt | -4.0 | 97.8* | 0 | 0.2 | 79.8*
Nn1c(SCc2ccccc2)nnc1-c1ccco1 | 7.1 | 1.0 | 13.0 | 0.9 | 1.1 | -10.9
Cc1cccc(CSc2nnnn2-c2ccccc2)c1 | nt | 2.0 | 39.0 | 0.6 | 0.8 | 23.2
CCCC1=C(C(=O)OCC)C(c2ccc(O)cc2)n2ncnc2N1 (stereo not given) | 13.7 | 7.0 | 25.9 | 0.7 | 0.1 | 93.3*
CCOc1ccc(S(=O)(=O)Nc2ccccn2)c2ccccc12 | nt | -8.0 | 18.6 | 0.8 | 0.8 | 16.8
COc1ccc(Cc2nnc(SCC(=O)NCCc3ccccc3)o2)cc1 | 13.5 | -7.0 | 43.9 | 0.6 | 0.6 | 42.9
O=C(Nc1ccnc(-c2cccnc2)n1)c1cccc(Cl)c1Cl | nt | 0.0 | 51.0* | 0.5 | 0.8 | 24.2
CCCCn1nnnc1NCc1ccc(OC)c(OC)c1OC | -17.6 | 0.0 | 70.5* | 0.3 | 0.7 | 31.7
COC(=O)c1cccc(Nc2ncnc3ccc(C)cc23)c1 | nt | -2.0 | 44.2 | 0.6 | 0.6 | 36.6
Cc1ccc(C)c(NC(=O)c2ccc[n+](Cc3ccc([N+](=O)[O-])cc3)c2)c1 | nt | 2.0 | -14.2 | 1.1 | 1.1 | -6.3
O=C1c2ccccc2C(Nc2ccc(S(=O)(=O)N3CCCCCC3)cc2)N1c1ccccn1 (stereo not given) | nt | -4.0 | -15.9 | 1.2 | 1 | -4.7
COc1ccc(OC)c(S(=O)(=O)N2CCCc3ccccc32)c1 | 14.4 | -4.0 | 83.6* | 0.2 | 1.7 | -68.5
N#CCCSc1ccccc1NC(=O)c1ccc(S(=O)(=O)N2CCCC2)cc1 | 4.2 | 3.0 | 19.2 | 0.8 | 0.2 | 75.6*
CCOc1cc(C)c(Cl)cc1S(=O)(=O)NCc1ccco1 | 21.0 | -2.0 | 16.4 | 0.8 | 2* | -103.3
COc1ccc(OC)c(S(=O)(=O)N2Cc3ccccc3CC2C(=O)O)c1 (stereo not given) | 3.5 | 1.0 | 11.7 | 0.9 | 0.9 | 8.4
O=C(Cc1cccc2ccccc12)N/N=C/c1ccc(Sc2cccc3cccnc23)o1 | nt | -10.0 | 53.1* | 0.5 | 0.2 | 82.3*
O=C(Cn1cc2c(n1)CCCC2)NC1CCCCCC1 | -6.7 | 0.0 | 17.0 | 0.8 | 1 | 1.3
CCCn1c(CNc2ccccc2O)nc2ccccc21 | 9.1 | 8.0 | 51.1* | 0.5 | 0.7 | 27.9
Cc1ccc(CC(=O)NC(C)CCc2ccccc2)cc1 (stereo not given) | nt | 11.0 | 37.4 | 0.6 | 0.3 | 71.4*
C=C(C)COc1ccc(-c2[nH]ncc2-c2ccccc2)c(O)c1 | nt | 26.0 | 41.2 | 0.6 | 0.2 | 82.6*
Cc1ccccc1S(=O)(=O)c1c(C)cc(-c2ccccc2)[nH]c1=O | nt | -10.0 | -2.4 | 1 | 0.8 | 18.3
COc1nc(C)nc(NC(=O)NS(=O)(=O)c2ccc(C)cc2)n1 | nt | -4.0 | -0.4 | 1 | 1.2 | -21.4
Cc1nc([N+](=O)[O-])c(N2CCN(C)CC2)n1Cc1ccccc1 | nt | 3.0 | 4.2 | 1 | 1 | 1.9
